Assay results: paper PMC4186684 (Molecular Pharmaceutics, 2014)
Converted amounts (≈) assume the structure as drawn. Values belong to the molecule of their own block, whether it stands above or below them.

Legend:
P. aeruginosa (PAO1) = test: MIC by broth microdilution; type: cell-based; conditions: Pseudomonas aeruginosa
How it was run: (§1)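 Cultures were grown overnight in tryptic soy broth at 37 °C, shaken at 175 rpm, then diluted from 1 × 10⁸ to 1 × 10⁵ CFU/mL. Peptides were 5 mM stocks in water, or in 50 mM NH₄HCO₃ for poorly soluble ones. Test compound was mixed 1:39 (v/v) with the suspension, serially 2-fold diluted and incubated statically overnight at 37 °C. MIC was the lowest concentration with no visible growth, in triplicate. Controls were tetracycline (MRSA) and tobramycin (P. aeruginosa).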

SK-OV-3 cells = test: Confocal laser scanning microscopy of cellular uptake; type: cell-based, human; conditions: 10 μM, 1 h at 37 °C, Opti-MEM I, 488 nm excitation
How it was run: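 SK-OV-3 cells were seeded on coverslips in complete EMEM at 1 × 10⁵ cells/well and held at 50% confluency. Medium was replaced with fluorescein-labeled test peptide in Opti-MEM I reduced serum medium for 1 h at 37 °C. Cells were washed three times with PBS containing Ca/Mg and mounted. Imaging used 488 nm argon laser excitation and a 505–530 nm band-pass filter. FAM served as the comparison.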

E. coli (ATCC 35218) = test: MIC used as basis of the time-kill studies; type: cell-based; conditions: Escherichia coli, ATCC35218
MRSA (ATCC 43300) = test: MIC used as basis of the time-kill studies; type: cell-based; conditions: Staphylococcus aureus, ATCC43300|MRSA
[1] = system: methicillin-resistant S. aureus (MRSA, ATCC 43300); test: MIC by broth microdilution; type: cell-based; conditions: Staphylococcus aureus, ATCC43300|MRSA
How it was run: as §1

- MIC (P. aeruginosa (PAO1)): 0.731 µg/mL (≈ 1.56 µM)
Molecule: NC[C@H]1O[C@H](O[C@H]2[C@H](O)[C@@H](O[C@H]3O[C@H](CO)[C@@H](O)[C@H](N)[C@H]3O)[C@H](N)C[C@@H]2N)[C@H](N)C[C@@H]1O [tobramycin]

- intracellular fluorescence / localisation (CLSM) (SK-OV-3 cells): no significant fluorescence
Molecule: 5(6)-Carboxyfluorescein [FAM]

Molecule: CN(C)[C@@H]1C(O)=C(C(N)=O)C(=O)[C@@]2(O)C(O)=C3C(=O)c4c(O)cccc4[C@@](C)(O)[C@H]3C[C@@H]12 [tetracycline]
- MIC (E. coli (ATCC 35218)): 2 µg/mL (≈ 4.5 µM)
- MIC (MRSA (ATCC 43300)): 0.5 µg/mL (≈ 1.13 µM)
- MIC [1]: 0.156 µg/mL (≈ 0.351 µM)
